ChEMBL document CHEMBL5137109, “Tunable Cysteine-Targeting Electrophilic Heteroaromatic Warheads Induce Ferroptosis” (J Med Chem, 2022)
pIC50: −log10 of the molar value. Activity calls are given as the source filed them. The calls are words filed in the database; no cut-off is given here.

Legend:
HCT-116 = assay: Cytotoxicity against human HCT-116 cells assessed as reduction in cell viability incubated for 3 days by methylene blue staining based analysis; type: functional; settings: HCT-116, 72 h
NCI-H522 [1] = assay: Cytotoxicity against human NCI-H522 cells assessed as reduction in cell viability incubated for 3 days by methylene blue staining based analysis; type: functional; settings: NCI-H522, 72 h
[2] = Selectivity ratio of IC50 for human HCT-116 cells to IC50 for human NCI-H522 cells by methylene blue staining based analysis; type: functional
NCI-H522 [3] = assay: Induction of lipid peroxidation in human NCI-H522 cells assessed as increase in C11-BODIPY oxidation at 5 uM incubated for 6 hrs by flow cytometry; type: functional, cell-based
Method in brief: (§1)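 NCI-H522 cells (~70% density) plated in dishes overnight, then treated with compound or DMSO plus C11-BODIPY 581/591 (1 μM) added at treatment. After 3 h or 6 h, cells washed, trypsinized, resuspended in PBS with 2% FBS and analysed by flow cytometry (preferably 20×10³ cells). Oxidation compared with DMSO treatment.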

HeLa = assay: Cytotoxicity against human HeLa cells assessed as reduction in cell viability incubated for 3 days by methylene blue staining based analysis; type: functional; settings: 72 h
[4] = Cytotoxicity against mouse MEF cells assessed as reduction in cell viability incubated for 3 days by methylene blue staining based analysis; type: toxicity
MDA-MB-231 = assay: Cytotoxicity against human MDA-MB-231 cells assessed as reduction in cell viability incubated for 3 days by methylene blue staining based analysis; type: functional; settings: MDA-MB-231, 72 h
[5] = Ratio of IC50 for cytotoxicity against human NCI-H522 cells in presence of ferroptosis inhibitor, liproxstatin-1 to IC50 for cytotoxicity against human NCI-H522 cells; type: functional
Method in brief: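 NCI-H522 cells, 25*10³/well (n=3), plated overnight, treated with compound with or without Liproxstatin-1 (0.25 μM). After 3 days, methylene blue in 50% ethanol fix/stain 30 min RT, dye dissolved in 0.1N HCl, A668. Fold change = IC₅₀ with Liproxstatin-1 / IC₅₀ without.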

MDA-MB-468 = assay: Cytotoxicity against human MDA-MB-468 cells assessed as reduction in cell viability incubated for 3 days by methylene blue staining based analysis; type: functional; settings: MDA-MB-468, 72 h
NCI-H522 [6] = assay: Cytotoxicity against human NCI-H522 cells assessed as reduction in cell viability incubated for 3 days in presence of ferroptosis inhibitor, liproxstatin-1 by methylene blue staining based analysis; type: functional; settings: NCI-H522, 72 h
Method in brief: (§2)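 NCI-H522 cells seeded at 25×10³/well (n=3), adhered overnight, then exposed to compound with or without liproxstatin-1 (0.25 μM). After 3 days, methylene blue staining with HCl elution and A668. Results given as % relative to DMSO control, mean ± SD, n=3, one-way ANOVA. Fold change is IC50 (with liproxstatin-1)/IC50 (alone).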

HT-1080 = assay: Cytotoxicity against human HT-1080 cells assessed as reduction in cell viability incubated for 3 days by methylene blue staining based analysis; type: functional; settings: HT-1080, 72 h
[7] = Cytotoxicity against human WI-38 cells assessed as reduction in cell viability incubated for 3 days by methylene blue staining based analysis; type: toxicity
U2OS = assay: Cytotoxicity against human U2OS cells assessed as reduction in cell viability incubated for 3 days by methylene blue staining based analysis; type: functional; settings: 72 h
NCI-H522 [8] = assay: Induction of lipid peroxidation in human NCI-H522 cells assessed as increase in C11-BODIPY oxidation at 20 uM incubated for 6 hrs by flow cytometry; type: functional, cell-based; method in brief: as §1
NCI-H522 [9] = assay: Induction of lipid peroxidation in human NCI-H522 cells assessed as increase in C11-BODIPY oxidation at 10 uM incubated for 6 hrs by flow cytometry; type: functional, cell-based; method in brief: as §1
NCI-H522 [10] = assay: Induction of lipid peroxidation in human NCI-H522 cells assessed as increase in C11-BODIPY oxidation at 40 uM incubated for 6 hrs by flow cytometry; type: functional, cell-based; method in brief: as §1
NCI-H522 [11] = assay: Induction of lipid peroxidation in human NCI-H522 cells assessed as increase in C11-BODIPY oxidation at 5 uM incubated for 3 hrs by flow cytometry; type: functional, cell-based; method in brief: as §1
NCI-H522 [12] = assay: Cytotoxicity against human NCI-H522 cells assessed as reduction in cell survival at 2 uM incubated for 3 days in presence of ferroptosis inhibitor, liproxstatin-1 by methylene blue staining based analysis; type: functional; settings: time 3.0 day; method in brief: as §2
NCI-H522 [13] = assay: Cytotoxicity against human NCI-H522 cells assessed as time required to cause 50% irreversible cell death treated with compound followed by washing for every 30 mins for 6 hrs by methylene blue staining based analysis; type: functional
Method in brief: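 NCI-H522 cells, 5*10³/well (n=3), plated overnight, then treated with compound or DMSO. Wells washed immediately after treatment and then at 30-min intervals up to 6 h; last wells not washed. Methylene blue in 50% ethanol fix/stain 30 min RT, dye dissolved in 0.1N HCl, A668. Each point taken as % survival of matching DMSO-treated cells.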

| Compound | pIC50 (HCT-116) | pIC50 (NCI-H522 [1]) | other results |
| --- | --- | --- | --- |
| Brc1nc2ccccc2s1 | < 4.40 | < 4.40 | – |
| C#Cc1nc(C(=O)Nc2ccc(Cl)cc2)cs1 | 4.80 | 6.27 | Ratio IC50 [2]: 29.4; Activity (NCI-H522 [3]): Active |
| C#CC(=O)N1CCN(C(c2ccc(Cl)cc2)c2ccc(Cl)cc2)CC1 | 5.42 | 5.95 | pIC50 (HeLa): 6.52; IC50 at 3 days [4]: 0.082 µM; pIC50 (MDA-MB-231): 7.42; Ratio IC50 [5]: 2.55; pIC50 (MDA-MB-468): 7.19; pIC50 (NCI-H522 [6]): 5.54; pIC50 (HT-1080): 6.42; IC50 at 3 days [7]: 0.5 µM; pIC50 (U2OS): 6.20 |
| C#Cc1sc(-c2ccc(F)cc2)nc1C(=O)OCC | < 4.40 | 5.45 | Activity (NCI-H522 [8]): Active; Ratio IC50 [2]: 11.33 |
| CCOC(=O)c1csc(C#Cc2ccccc2)n1 | < 4.40 | < 4.40 | – |
| C#CCNC(=O)c1csc(Br)n1 | < 4.40 | < 4.40 | – |
| C#Cc1nc2ccccc2o1 | 4.94 | 5.90 | Ratio IC50 [2]: 9.12; Activity (NCI-H522 [9]): Active |
| C#Cc1nc(/C=C/C(=O)N2CCN(C(c3ccc(Cl)cc3)c3ccc(Cl)cc3)CC2)cs1 | – | 8.22 | – |
| C#Cc1nccs1 | < 4.40 | < 4.40 | – |
| C=Cc1nc2ccccc2[se]1 | < 4.40 | 4.91 | Ratio IC50 [2]: >3.27 |
| C#CCNC1CCC(c2csc(C#C)n2)=C1C (configuration not stated) | < 4.40 | 5.60 | Activity (NCI-H522 [8]): Active |
| CC#CC1=Nc2ccccc2C(C)(C)O1 | < 4.40 | 5.08 | Activity (NCI-H522 [10]): Active; Ratio IC50 [2]: >4.76 |
| c1ccc2[se]cnc2c1 | < 4.40 | < 4.40 | – |
| Brc1nc2ccccc2o1 | < 4.40 | < 4.40 | – |
| C=Cc1nc(C(=O)OCC)cs1 | < 4.40 | < 4.40 | – |
| C#Cc1nc(C(=O)N2CCN(c3ccc(Cl)cc3)CC2)cs1 | – | 7.55 | – |
| C#CC1=Nc2ccccc2C(C)(C)O1 | 5.25 | 6.05 | Ratio IC50 [2]: 6.3; Activity (NCI-H522 [3]): Active |
| C=Cc1csc(Br)n1 | < 4.40 | < 4.40 | – |
| CC#Cc1nc(C(=O)OCC)cs1 | < 4.40 | < 4.40 | – |
| C#Cc1nc(C(=O)OCC)cs1 | < 4.40 | 5.57 | Activity (NCI-H522 [8]): Active; Ratio IC50 [2]: >14.98 |
| C#Cc1ccccn1 | < 4.40 | < 4.40 | – |
| C#Cc1nc(C(=O)N2CCN(CC)CC2)cs1 | – | < 6.00 | – |
| C#Cc1nc(C(=O)Nc2ccc(OC)cc2)cs1 | 5.08 | 6.17 | Ratio IC50 [2]: 12.52; Activity (NCI-H522 [11]): Active |
| Cn1c(I)nc2ccccc21 | 4.76 | 5.99 | Ratio IC50 [2]: 17.16; Activity (NCI-H522 [12]): Active |

| Compound | pIC50 (HCT-116) | pIC50 (NCI-H522 [1]) | other results |
| --- | --- | --- | --- |
| C#Cc1nc(C(=O)N2CCN(c3ccc(F)cc3)CC2)cs1 | – | 7.19 | – |
| C#Cc1csc(Br)n1 | < 4.40 | < 4.40 | – |
| C#Cc1ncccn1 | < 4.40 | < 4.40 | – |
| C=Cc1sc(-c2ccc(F)cc2)nc1C(=O)OCC | < 4.40 | < 4.40 | – |
| Cn1cnc2ccccc21 | < 4.40 | < 4.40 | – |
| Brc1nc2ccccc2[se]1 | < 4.40 | < 4.40 | – |
| C#Cc1nc(/C=C/C(=O)Nc2ccc(Cl)cc2)cs1 | 4.63 | 6.43 | Ratio IC50 [2]: 62.64; Activity (NCI-H522 [11]): Active |
| c1ccc2ocnc2c1 [BENZO[D]OXAZOLE] | < 4.40 | < 4.40 | – |
| C#Cc1nc2ccccc2n1C | 4.71 | 5.09 | Activity (NCI-H522 [10]): Active; Ratio IC50 [2]: 2.37 |
| C=Cc1nc2ccccc2o1 | < 4.40 | < 4.40 | – |
| CC#Cc1nc2ccccc2s1 | < 4.40 | < 4.40 | – |
| Ic1nc2ccccc2o1 | < 4.40 | 4.93 | Ratio IC50 [2]: 3.41 |
| C#Cc1nc(C(=O)Nc2ccccc2)cs1 | 5.31 | 6.18 | Ratio IC50 [2]: 7.39; Activity (NCI-H522 [11]): Active |
| c1ccc2scnc2c1 [BENZO[D]THIAZOLE] | < 4.40 | < 4.40 | – |
| C#Cc1nc(C(=O)N2CCN(c3ccc(C(F)(F)F)cc3)CC2)cs1 | – | 7.43 | – |
| Ic1nc2ccccc2s1 | < 4.40 | < 4.40 | – |
| N#Cc1nccs1 | < 4.40 | < 4.40 | – |
| COC(=O)c1ccc([C@H]2c3[nH]c4ccccc4c3CC(C(=O)OC)N2C(=O)CCl)cc1 (some centres not stated) | – | – | IT50 (NCI-H522 [13]): 1.33 h |
| C#CCNC(=O)c1cscn1 | < 4.40 | < 4.40 | – |
| Ic1nc2ccccc2[se]1 | < 4.40 | < 4.40 | – |
| O=C(CCl)N1CCN(C(c2ccc(Cl)cc2)c2ccc(Cl)cc2)CC1 | 5.78 | 6.12 | pIC50 (HeLa): 5.68; IC50 at 3 days [4]: 0.352 µM; pIC50 (MDA-MB-231): 6.31; Ratio IC50 [5]: 4.12; pIC50 (MDA-MB-468): 5.76; pIC50 (NCI-H522 [6]): 5.51; pIC50 (HT-1080): 6.52; IC50 at 3 days [7]: 1.74 µM; pIC50 (U2OS): 5.77 |
| Cc1onc(C(=O)N2CCN(C(c3ccc(Cl)cc3)c3ccc(Cl)cc3)CC2)c1[N+](=O)[O-] | < 6.00 | 7.36 | pIC50 (HeLa): 6.60; IC50 at 3 days [4]: 0.016 µM; pIC50 (MDA-MB-231): 7.70; Ratio IC50 [5]: 784.431; pIC50 (MDA-MB-468): 7.18; pIC50 (NCI-H522 [6]): 4.46; pIC50 (HT-1080): 7.66; IC50 at 3 days [7]: 0.06 µM; pIC50 (U2OS): 6.09 |
| C=Cc1nc2ccccc2s1 | < 4.40 | < 4.40 | – |
| Cn1c(Br)nc2ccccc21 | < 4.40 | < 4.40 | – |
